These results are taken from ChEMBL document CHEMBL4118255, “Synthesis and antibacterial evaluation of novel 11-O-aralkylcarbamoyl-3-O-descladinosylclarithromycin derivatives” (2018).

Type in all cases: functional
The subject of assay [1] is Streptococcus pneumoniae. Nature of the assay: Potency index, ratio of azithromycin MIC to compound MIC for erythromycin-resistant Streptococcus pneumoniae AB11 harboring ermB and mefA gene.
Assay [2] relates to Bacillus subtilis. Nature of the assay: Antibacterial activity against erythromycin-susceptible Bacillus subtilis ATCC 9372 after 24 hrs by tube-dilution method. As to conditions: ATCC 9372, 24 h. The method in brief:
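MIC by standard NCCLS broth microdilution. Reference macrolides clarithromycin and azithromycin run alongside.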

The test system of assay [3] is Streptococcus pneumoniae. Description: Potency index, ratio of clarithromycin MIC to compound MIC for erythromycin-resistant Streptococcus pneumoniae AB11 harboring ermB and mefA gene.
Assay [4] concerns Streptococcus pyogenes. Description: Antibacterial activity against erythromycin-susceptible Streptococcus pyogenes after 24 hrs […].
For assay [5], the system named is Staphylococcus aureus. Description: Antibacterial activity against methicillin-resistant Staphylococcus aureus ATCC 43300 after 24 hrs by tube-dilution method. As to conditions: ATCC 43300, 24 h. A digest of the protocol:
(§1)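 MIC determined by the NCCLS-recommended standard broth microdilution method against erythromycin-resistant S. pneumoniae strains (A22072 mef, B1 erm, AB11 erm plus mef) and methicillin-resistant S. aureus ATCC43300.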

Assay [6] deals with Staphylococcus aureus. Nature of the assay: Antibacterial activity against erythromycin-susceptible Staphylococcus aureus ATCC 25923 after 24 hrs by […]. Particulars: ATCC 25923, 24 h.
Assay [7] concerns Streptococcus pneumoniae. Description: Antibacterial activity against erythromycin-resistant Streptococcus pneumoniae A22072 harboring mefA gene after 24 hrs by […]. As to conditions: A22072, 24 h.
The test system of assay [8] is Streptococcus pyogenes. Nature of the assay: Antibacterial activity against erythromycin-resistant Streptococcus pyogenes R1 after 24 hrs by tube-dilution method. As to conditions: R1, 24 h.
Assay [9] has as its system Streptococcus pneumoniae. Description: Potency index, ratio of azithromycin MIC to compound MIC for erythromycin-resistant Streptococcus pneumoniae A22072 harboring mefA gene.
The test system of assay [10] is Escherichia coli. Description: Antibacterial activity against penicillin-susceptible Escherichia coli ATCC 25922 incubated for 24 hrs by […]. Particulars: ATCC 25922, 24 h.
For assay [11], the system named is Streptococcus pneumoniae. Nature of the assay: Potency index, ratio of clarithromycin MIC to compound MIC for erythromycin-resistant Streptococcus pneumoniae A22072 harboring mefA gene.
In assay [12] the test system is Pseudomonas aeruginosa. Description: Antibacterial activity against penicillin-susceptible Pseudomonas aeruginosa ATCC 27853 incubated for 24 hrs by […]. As to conditions: ATCC 27853, 24 h.
Assay [13] deals with Streptococcus pneumoniae. Nature of the assay: Antibacterial activity against erythromycin-resistant Streptococcus pneumoniae B1 harboring ermB gene after 24 hrs by tube-dilution method. As to conditions: B1, 24 h. The method in brief:
as §1

For assay [14], the system named is Streptococcus pneumoniae. Nature of the assay: Antibacterial activity against erythromycin-resistant Streptococcus pneumoniae AB11 harboring ermB and mefA genes after 24 hrs by tube-dilution method. Particulars: AB11, 24 h. A digest of the protocol:
as §1

In assay [15] the test system is Streptococcus pyogenes. Nature of the assay: Potency index, ratio of azithromycin MIC to compound MIC for erythromycin-resistant Streptococcus pyogenes R1.
The test system of assay [16] is Streptococcus pyogenes. Description: Potency index, ratio of clarithromycin MIC to compound MIC for erythromycin-resistant Streptococcus pyogenes R1.
In assay [17] the test system is Streptococcus pneumoniae. Description: Potency index, ratio of clarithromycin MIC to compound MIC for erythromycin-resistant Streptococcus pneumoniae B1 harboring ermB gene.
The subject of assay [18] is Staphylococcus aureus. Description: Potency index, ratio of clarithromycin MIC to compound MIC for methicillin-resistant Staphylococcus aureus ATCC 43300.
Assay [19] deals with Staphylococcus aureus. Description: Potency index, ratio of azithromycin MIC to compound MIC for methicillin-resistant Staphylococcus aureus ATCC 43300.
Assay [20] deals with Streptococcus pneumoniae. Description: Potency index, ratio of azithromycin MIC to compound MIC for erythromycin-resistant Streptococcus pneumoniae B1 harboring ermB gene.

≈ marks a conversion by molar mass, not a printed value.

Regarding `CC[C@H]1OC(=O)[C@H](C)[C@@H](OC(=O)Cc2cccnc2)[C@H](C)[C@@H](O[C@@H]2O[C@H](C)C[C@H](N(C)C)[C@H]2O)[C@](C)(OC)C[C@@H](C)C(=O)[C@H](C)[C@@H](OC(=O)NCCNC(=O)c2cc([N+](=O)[O-])cc([N+](=O)[O-])c2)[C@]1(C)O`, the Ratio is 32 in assay [1], 32 in [3], 8 in assay [9] and 4 in assay [11]. The minimal inhibitory concentration (MIC) came to 1 µg/mL (≈ 1.01 µM) in [2]; 0.015 µg/mL (≈ 0.0152 µM) in [4]; 64 µg/mL (≈ 64.7 µM) in assay [5]; 1 µg/mL (≈ 1.01 µM) in assay [6]; 0.5 µg/mL (≈ 0.506 µM) in [7]; 128 µg/mL (≈ 129 µM) in [8]. Also, the MIC was determined as 64 µg/mL (≈ 64.7 µM) in assay [10], 64 µg/mL (≈ 64.7 µM) in [12], 32 µg/mL (≈ 32.4 µM) in assay [13] and 4 µg/mL (≈ 4.04 µM) in assay [14].

As to `CC[C@H]1OC(=O)[C@H](C)[C@@H](OC(=O)Cc2cccnc2)[C@H](C)[C@@H](O[C@@H]2O[C@H](C)C[C@H](N(C)C)[C@H]2O)[C@](C)(OC)C[C@@H](C)C(=O)[C@H](C)[C@@H](OC(=O)NCCNC(=O)C#Cc2cccc3ccccc23)[C@]1(C)O`, the minimal inhibitory concentration (MIC) in assay [2] was determined as 2 µg/mL (≈ 2.06 µM); in assay [4], 0.125 µg/mL (≈ 0.128 µM); in [5], 64 µg/mL (≈ 65.8 µM); in assay [6], 4 µg/mL (≈ 4.11 µM); in assay [7] it was 1 µg/mL (≈ 1.03 µM); in [8], 32 µg/mL (≈ 32.9 µM). Moreover, the MIC is more than 128 µg/mL in assay [10], more than 128 µg/mL in assay [12], 32 µg/mL (≈ 32.9 µM) in assay [13] and 16 µg/mL (≈ 16.4 µM) in [14]. Moreover, the Ratio in [15] and in assay [16] was 4 each time.

Consider `CC[C@H]1OC(=O)[C@H](C)[C@@H](OC(=O)Cc2cccnc2)[C@H](C)[C@@H](O[C@@H]2O[C@H](C)C[C@H](N(C)C)[C@H]2O)[C@](C)(OC)C[C@@H](C)C(=O)[C@H](C)[C@@H](OC(=O)NCCNC(=O)c2ccc([N+](=O)[O-])cc2N)[C@]1(C)O`, for which the Ratio in assay [1] amounted to 32; in [17], 8; in [3], 32; in assay [18] it was 4; in [19] it was 4; in assay [20], 8. Moreover, the Ratio in [9] stood at 16; in assay [11], 8. Further, the minimum inhibitory concentration (MIC) came out at 1 µg/mL (≈ 1.04 µM) in assay [2]; 0.03 µg/mL (≈ 0.0313 µM) in [4]; 64 µg/mL (≈ 66.7 µM) in [5]; 1 µg/mL (≈ 1.04 µM) in [6]; 0.25 µg/mL (≈ 0.261 µM) in [7]; 128 µg/mL (≈ 133 µM) in [8]. Also, the minimum inhibitory concentration (MIC) in assay [10] turned out to be 64 µg/mL (≈ 66.7 µM); in assay [12], 64 µg/mL (≈ 66.7 µM); in [13] it was 16 µg/mL (≈ 16.7 µM); in assay [14], 4 µg/mL (≈ 4.17 µM).

With `CC[C@H]1OC(=O)[C@H](C)[C@@H](OC(=O)Cc2cccnc2)[C@H](C)[C@@H](O[C@@H]2O[C@H](C)C[C@H](N(C)C)[C@H]2O)[C@](C)(OC)C[C@@H](C)C(=O)[C@H](C)[C@@H](OC(=O)NCCNC(=O)c2ccc(C3CCCCC3)cc2)[C@]1(C)O`, the minimum inhibitory concentration (MIC) turned out to be 4 µg/mL (≈ 4.08 µM) in assay [2]; 0.5 µg/mL (≈ 0.51 µM) in assay [4]; 32 µg/mL (≈ 32.6 µM) in assay [5]; 2 µg/mL (≈ 2.04 µM) in assay [6]; 1 µg/mL (≈ 1.02 µM) in [7]; 32 µg/mL (≈ 32.6 µM) in assay [8]. The MIC in [10] is 128 µg/mL (≈ 130 µM); in assay [12], 128 µg/mL (≈ 130 µM); in [13], 64 µg/mL (≈ 65.2 µM); in assay [14], 32 µg/mL (≈ 32.6 µM). For the same compound, the Ratio in [15] and in [16] was 4 throughout.

On to `CC[C@H]1OC(=O)[C@H](C)[C@@H](OC(=O)Cc2cccnc2)[C@H](C)[C@@H](O[C@@H]2O[C@H](C)C[C@H](N(C)C)[C@H]2O)[C@](C)(OC)C[C@@H](C)C(=O)[C@H](C)[C@@H](OC(=O)NCCNC(=O)c2ccc([N+](=O)[O-])cc2)[C@]1(C)O`, for which the MIC in assay [2] was 2 µg/mL (≈ 2.12 µM); in assay [4], 0.03 µg/mL (≈ 0.0318 µM); in assay [5], 128 µg/mL (≈ 136 µM); in assay [6] it was 1 µg/mL (≈ 1.06 µM); in [7], 0.5 µg/mL (≈ 0.53 µM); in assay [8], more than 128 µg/mL. In addition, the MIC in [10] turned out to be 64 µg/mL (≈ 67.8 µM); in [12], 64 µg/mL (≈ 67.8 µM); in [13] it was 32 µg/mL (≈ 33.9 µM); in [14] it was 8 µg/mL (≈ 8.47 µM). Also, the Ratio in assay [9] was 8; in [11], 4.

`CC[C@H]1OC(=O)[C@H](C)[C@@H](OC(=O)Cc2cccnc2)[C@H](C)[C@@H](O[C@@H]2O[C@H](C)C[C@H](N(C)C)[C@H]2O)[C@](C)(OC)C[C@@H](C)C(=O)[C@H](C)[C@@H](OC(=O)NCCNC(=O)/C=C/c2ccco2)[C@]1(C)O`: the MIC was 8 µg/mL (≈ 8.74 µM) in assay [2]; 0.125 µg/mL (≈ 0.137 µM) in assay [4]; 32 µg/mL (≈ 35 µM) in [5]; 16 µg/mL (≈ 17.5 µM) in [6]; 1 µg/mL (≈ 1.09 µM) in assay [7]; more than 128 µg/mL in [8]. Besides, the MIC in assay [10] was 128 µg/mL (≈ 140 µM); in [12], more than 128 µg/mL; in assay [13], 64 µg/mL (≈ 69.9 µM); in assay [14] it was 16 µg/mL (≈ 17.5 µM). Besides, the Ratio in assay [18] and in assay [19] was 4 in each case.

`CC[C@H]1OC(=O)[C@H](C)C(=O)[C@H](C)[C@@H](O[C@@H]2O[C@H](C)C[C@H](N(C)C)[C@H]2O)[C@](C)(OC)C[C@@H](C)C(=O)[C@H](C)[C@@H](OC(=O)NCCNC(=O)C#Cc2ccc(C)cc2)[C@]1(C)O`: the MIC is 1 µg/mL (≈ 1.23 µM) in [2]; 0.25 µg/mL (≈ 0.306 µM) in [4]; 128 µg/mL (≈ 157 µM) in [5]; 8 µg/mL (≈ 9.8 µM) in assay [6]; 0.5 µg/mL (≈ 0.613 µM) in assay [7]; more than 128 µg/mL in assay [8]. Also, the minimal inhibitory concentration (MIC) is more than 128 µg/mL in assay [10], 128 µg/mL (≈ 157 µM) in assay [12], 128 µg/mL (≈ 157 µM) in assay [13] and 64 µg/mL (≈ 78.4 µM) in [14]. The Ratio in [9] came to 8; in [11], 4.

On to `CC[C@H]1OC(=O)[C@H](C)C(=O)[C@H](C)[C@@H](O[C@@H]2O[C@H](C)C[C@H](N(C)C)[C@H]2O)[C@](C)(OC)C[C@@H](C)C(=O)[C@H](C)[C@@H](OC(=O)NCCNC(=O)C#Cc2ccc(Br)cc2)[C@]1(C)O`, for which the MIC is 1 µg/mL (≈ 1.14 µM) in [2]; 1 µg/mL (≈ 1.14 µM) in assay [4]; 16 µg/mL (≈ 18.2 µM) in assay [5]; 8 µg/mL (≈ 9.08 µM) in assay [6]; 2 µg/mL (≈ 2.27 µM) in assay [7]; 64 µg/mL (≈ 72.7 µM) in assay [8]. The MIC in assay [10] is 128 µg/mL (≈ 145 µM); in assay [12], more than 128 µg/mL; in assay [13] it was 128 µg/mL (≈ 145 µM); in [14], 32 µg/mL (≈ 36.3 µM). Further, the Ratio in assay [18] and in assay [19] was 8 throughout.

With `CC[C@H]1OC(=O)[C@H](C)[C@@H](O[C@H]2C[C@@](C)(OC)[C@@H](O)[C@H](C)O2)[C@H](C)[C@@H](O[C@@H]2O[C@H](C)C[C@H](N(C)C)[C@H]2O)[C@](C)(OC)C[C@@H](C)C(=O)[C@H](C)[C@@H](O)[C@]1(C)O` [CLARITHROMYCIN], the MIC in assay [2] is 0.25 µg/mL (≈ 0.334 µM); in [4] it was 0.03 µg/mL (≈ 0.0401 µM); in assay [5], more than 128 µg/mL; in [6] it was 0.25 µg/mL (≈ 0.334 µM); in assay [7], 2 µg/mL (≈ 2.67 µM); in assay [8] it was more than 128 µg/mL. In addition, the MIC is 64 µg/mL (≈ 85.6 µM) in assay [10], 64 µg/mL (≈ 85.6 µM) in assay [12], more than 128 µg/mL in assay [13] and 128 µg/mL (≈ 171 µM) in assay [14].
